Results published in the M2OR odorant receptor database.
Residue numbers refer to the chain shown, from its start.

Legend:
Settings in all cases: stereoisomer not certain
[1] = molecular target: T1, OR6C65 (Homo sapiens) (UniProt A6NJZ3)
T1 sequence (whole entry): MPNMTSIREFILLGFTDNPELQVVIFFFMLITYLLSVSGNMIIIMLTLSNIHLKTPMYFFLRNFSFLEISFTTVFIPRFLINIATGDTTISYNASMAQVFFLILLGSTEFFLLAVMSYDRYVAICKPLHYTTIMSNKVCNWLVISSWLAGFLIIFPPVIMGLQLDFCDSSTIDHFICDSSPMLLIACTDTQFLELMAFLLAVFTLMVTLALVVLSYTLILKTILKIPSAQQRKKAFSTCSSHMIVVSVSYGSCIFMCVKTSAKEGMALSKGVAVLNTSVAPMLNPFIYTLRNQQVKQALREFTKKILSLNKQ
Summary of the method: (§1)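 Whether a receptor–molecule pair is responsive (active) rests on the original authors' judgment that its measured signal was statistically different from baseline. Pairs without that judgment are non-responsive (inactive). Sources used varied assay methods, commonly transient luciferase assays in mammalian cell lines.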

[2] = molecular target: T2, OR6C68 (Homo sapiens) (UniProt A6NDL8)
T2 sequence (whole entry): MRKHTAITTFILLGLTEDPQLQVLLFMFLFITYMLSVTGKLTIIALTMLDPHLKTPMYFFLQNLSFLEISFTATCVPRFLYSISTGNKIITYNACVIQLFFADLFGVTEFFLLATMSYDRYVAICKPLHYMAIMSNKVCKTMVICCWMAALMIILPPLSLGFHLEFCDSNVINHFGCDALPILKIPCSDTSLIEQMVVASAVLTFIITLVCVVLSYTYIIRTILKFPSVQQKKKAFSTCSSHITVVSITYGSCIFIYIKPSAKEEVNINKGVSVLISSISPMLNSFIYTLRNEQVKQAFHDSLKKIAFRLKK
Summary of the method: as §1

[3] = molecular target: T3, OR6C70 (Homo sapiens) (UniProt A6NIJ9)
T3 sequence (whole entry): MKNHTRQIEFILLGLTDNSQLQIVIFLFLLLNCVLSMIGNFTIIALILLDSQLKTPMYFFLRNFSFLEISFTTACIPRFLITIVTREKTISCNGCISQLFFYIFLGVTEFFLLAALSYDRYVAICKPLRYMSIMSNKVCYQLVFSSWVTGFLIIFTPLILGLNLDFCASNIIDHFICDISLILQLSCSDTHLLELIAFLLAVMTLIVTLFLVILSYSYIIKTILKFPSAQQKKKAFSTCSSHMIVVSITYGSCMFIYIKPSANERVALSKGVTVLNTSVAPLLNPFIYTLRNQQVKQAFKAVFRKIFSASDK
Summary of the method: as §1

[4] = molecular target: T4, OR6C74 (Homo sapiens) (UniProt A6NCV1)
T4 sequence (whole entry): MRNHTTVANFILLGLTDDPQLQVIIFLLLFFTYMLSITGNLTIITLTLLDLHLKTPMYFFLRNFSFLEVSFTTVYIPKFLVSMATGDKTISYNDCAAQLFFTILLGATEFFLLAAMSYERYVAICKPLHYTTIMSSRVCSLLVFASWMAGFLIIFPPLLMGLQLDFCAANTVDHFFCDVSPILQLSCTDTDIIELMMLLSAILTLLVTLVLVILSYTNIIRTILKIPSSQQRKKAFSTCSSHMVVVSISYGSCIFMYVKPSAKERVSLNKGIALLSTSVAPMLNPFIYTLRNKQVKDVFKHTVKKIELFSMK
Summary of the method: as §1

[5] = molecular target: T5, OR6C75 (Homo sapiens) (UniProt A6NL08)
T5 sequence (whole entry): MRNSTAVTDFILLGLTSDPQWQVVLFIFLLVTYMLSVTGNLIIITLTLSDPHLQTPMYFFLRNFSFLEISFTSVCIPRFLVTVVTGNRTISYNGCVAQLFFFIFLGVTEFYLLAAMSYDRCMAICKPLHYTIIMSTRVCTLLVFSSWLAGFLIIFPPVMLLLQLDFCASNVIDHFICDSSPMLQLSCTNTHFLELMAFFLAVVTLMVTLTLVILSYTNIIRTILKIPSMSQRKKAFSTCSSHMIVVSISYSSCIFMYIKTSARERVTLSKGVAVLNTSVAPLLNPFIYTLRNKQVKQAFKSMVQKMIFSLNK
Summary of the method: as §1

[6] = molecular target: T6, OR6C76 (Homo sapiens) (UniProt A6NM76)
T6 sequence (whole entry): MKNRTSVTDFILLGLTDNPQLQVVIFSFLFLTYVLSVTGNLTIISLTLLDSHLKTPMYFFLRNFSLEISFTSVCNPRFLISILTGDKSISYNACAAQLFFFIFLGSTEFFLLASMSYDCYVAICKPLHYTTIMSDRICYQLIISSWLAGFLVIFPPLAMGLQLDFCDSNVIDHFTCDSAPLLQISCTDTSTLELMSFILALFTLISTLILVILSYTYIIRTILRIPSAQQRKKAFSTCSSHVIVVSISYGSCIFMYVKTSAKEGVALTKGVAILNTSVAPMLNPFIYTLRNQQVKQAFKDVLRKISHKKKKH
Summary of the method: as §1

[7] = molecular target: T7, OR6F1 (Homo sapiens) (UniProt Q8NGZ6)
T7 sequence (whole entry): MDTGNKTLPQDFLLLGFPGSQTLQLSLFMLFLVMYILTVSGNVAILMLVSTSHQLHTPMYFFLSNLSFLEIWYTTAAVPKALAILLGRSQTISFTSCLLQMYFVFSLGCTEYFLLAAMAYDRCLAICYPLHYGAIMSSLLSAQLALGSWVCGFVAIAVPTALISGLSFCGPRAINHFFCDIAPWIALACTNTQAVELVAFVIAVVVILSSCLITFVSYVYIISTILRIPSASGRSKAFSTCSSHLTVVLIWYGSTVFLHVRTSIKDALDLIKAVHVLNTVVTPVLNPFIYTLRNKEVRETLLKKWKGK
Summary of the method: as §1

[8] = molecular target: T8, OR6J1 (Homo sapiens) (UniProt Q8NGC5)
T8 sequence (whole entry): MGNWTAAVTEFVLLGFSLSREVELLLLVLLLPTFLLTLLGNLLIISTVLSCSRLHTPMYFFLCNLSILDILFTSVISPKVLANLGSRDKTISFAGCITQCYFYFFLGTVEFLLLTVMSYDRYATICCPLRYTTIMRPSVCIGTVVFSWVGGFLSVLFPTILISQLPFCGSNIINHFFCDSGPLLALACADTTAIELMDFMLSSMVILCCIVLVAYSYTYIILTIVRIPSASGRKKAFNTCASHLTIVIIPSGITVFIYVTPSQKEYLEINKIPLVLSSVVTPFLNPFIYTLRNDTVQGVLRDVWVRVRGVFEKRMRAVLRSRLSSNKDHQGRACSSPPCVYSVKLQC
Summary of the method: as §1

[9] = molecular target: T9, OR6K2 (Homo sapiens) (UniProt Q8NGY2)
T9 sequence (whole entry): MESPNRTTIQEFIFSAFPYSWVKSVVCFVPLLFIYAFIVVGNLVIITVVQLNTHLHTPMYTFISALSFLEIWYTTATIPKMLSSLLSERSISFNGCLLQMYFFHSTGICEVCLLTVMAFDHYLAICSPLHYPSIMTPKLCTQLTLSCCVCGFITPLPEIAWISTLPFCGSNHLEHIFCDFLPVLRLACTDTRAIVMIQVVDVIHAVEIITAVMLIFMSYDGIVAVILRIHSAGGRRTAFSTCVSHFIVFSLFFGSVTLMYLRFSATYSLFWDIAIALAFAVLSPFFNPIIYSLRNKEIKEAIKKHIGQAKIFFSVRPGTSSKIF
Summary of the method: as §1

[10] = molecular target: T10, OR6K3 (Homo sapiens) (UniProt Q8NGY3)
T10 sequence (whole entry): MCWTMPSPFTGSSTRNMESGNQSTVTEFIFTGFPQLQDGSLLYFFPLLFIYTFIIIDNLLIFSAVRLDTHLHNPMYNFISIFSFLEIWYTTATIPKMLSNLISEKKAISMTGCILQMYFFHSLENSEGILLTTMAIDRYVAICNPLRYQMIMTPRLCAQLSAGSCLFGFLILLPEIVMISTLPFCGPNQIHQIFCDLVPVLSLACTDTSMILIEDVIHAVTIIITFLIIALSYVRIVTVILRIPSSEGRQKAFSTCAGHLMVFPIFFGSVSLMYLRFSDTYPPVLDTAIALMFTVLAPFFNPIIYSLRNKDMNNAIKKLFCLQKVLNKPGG
Summary of the method: as §1

[11] = molecular target: T11, OR6K6 (Homo sapiens) (UniProt Q8NGW6)
T11 sequence (whole entry): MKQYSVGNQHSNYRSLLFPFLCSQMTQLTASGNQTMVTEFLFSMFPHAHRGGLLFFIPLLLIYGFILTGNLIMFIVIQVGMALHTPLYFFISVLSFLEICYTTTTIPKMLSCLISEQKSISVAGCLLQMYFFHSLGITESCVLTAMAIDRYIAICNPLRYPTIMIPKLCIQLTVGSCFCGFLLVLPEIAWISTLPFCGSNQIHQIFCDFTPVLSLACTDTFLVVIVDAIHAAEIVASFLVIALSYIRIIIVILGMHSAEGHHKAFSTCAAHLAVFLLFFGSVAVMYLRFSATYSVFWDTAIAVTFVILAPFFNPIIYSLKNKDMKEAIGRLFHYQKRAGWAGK
Summary of the method: as §1

[12] = molecular target: T12, OR6M1 (Homo sapiens) (UniProt Q8NGM8)
T12 sequence (whole entry): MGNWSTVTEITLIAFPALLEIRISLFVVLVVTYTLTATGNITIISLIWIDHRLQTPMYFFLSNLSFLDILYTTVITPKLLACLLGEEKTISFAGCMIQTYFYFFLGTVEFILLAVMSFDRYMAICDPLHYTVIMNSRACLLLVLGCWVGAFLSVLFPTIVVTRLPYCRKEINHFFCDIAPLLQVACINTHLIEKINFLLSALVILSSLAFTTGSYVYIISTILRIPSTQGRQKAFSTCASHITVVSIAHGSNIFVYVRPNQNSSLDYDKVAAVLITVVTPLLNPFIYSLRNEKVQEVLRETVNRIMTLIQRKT
Summary of the method: as §1

[13] = test system: T13, OR6M1 T276K
T13 sequence (whole entry): T12 sequence (whole entry) with T276K
Summary of the method: as §1

[14] = molecular target: T14, OR6N1 (Homo sapiens) (UniProt Q8NGY5)
T14 sequence (whole entry): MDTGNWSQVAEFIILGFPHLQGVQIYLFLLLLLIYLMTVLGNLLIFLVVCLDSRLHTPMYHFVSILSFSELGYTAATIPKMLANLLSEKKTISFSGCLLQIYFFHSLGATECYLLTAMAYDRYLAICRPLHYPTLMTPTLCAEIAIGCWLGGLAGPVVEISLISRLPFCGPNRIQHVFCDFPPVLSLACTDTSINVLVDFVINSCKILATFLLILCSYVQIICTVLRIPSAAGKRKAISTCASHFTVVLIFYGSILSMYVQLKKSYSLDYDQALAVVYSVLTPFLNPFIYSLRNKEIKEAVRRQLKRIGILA
Summary of the method: as §1

[15] = molecular target: T15, OR6N2 (Homo sapiens) (UniProt Q8NGY6)
T15 sequence (whole entry): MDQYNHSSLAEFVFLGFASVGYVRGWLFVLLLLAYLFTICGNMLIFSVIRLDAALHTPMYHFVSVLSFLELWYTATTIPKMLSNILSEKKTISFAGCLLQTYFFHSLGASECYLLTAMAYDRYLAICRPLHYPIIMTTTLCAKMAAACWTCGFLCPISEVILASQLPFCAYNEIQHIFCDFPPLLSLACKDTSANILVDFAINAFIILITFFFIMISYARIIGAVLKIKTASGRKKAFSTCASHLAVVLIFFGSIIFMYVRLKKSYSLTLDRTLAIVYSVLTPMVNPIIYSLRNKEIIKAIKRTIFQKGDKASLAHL
Summary of the method: as §1

[16] = molecular target: T16, OR6P1 (Homo sapiens) (UniProt Q8NGX9)
T16 sequence (whole entry): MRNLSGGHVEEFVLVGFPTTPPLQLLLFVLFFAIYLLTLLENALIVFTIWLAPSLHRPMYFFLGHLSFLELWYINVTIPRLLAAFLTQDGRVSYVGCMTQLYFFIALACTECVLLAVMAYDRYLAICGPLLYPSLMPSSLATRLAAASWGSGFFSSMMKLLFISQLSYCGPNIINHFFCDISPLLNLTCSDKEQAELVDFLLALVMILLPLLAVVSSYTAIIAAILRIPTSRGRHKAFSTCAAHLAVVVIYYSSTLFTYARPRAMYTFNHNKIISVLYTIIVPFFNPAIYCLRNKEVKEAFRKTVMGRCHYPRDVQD
Summary of the method: as §1

[17] = molecular target: T17, OR6Q1 (Homo sapiens) (UniProt Q8NGQ2)
T17 sequence (whole entry): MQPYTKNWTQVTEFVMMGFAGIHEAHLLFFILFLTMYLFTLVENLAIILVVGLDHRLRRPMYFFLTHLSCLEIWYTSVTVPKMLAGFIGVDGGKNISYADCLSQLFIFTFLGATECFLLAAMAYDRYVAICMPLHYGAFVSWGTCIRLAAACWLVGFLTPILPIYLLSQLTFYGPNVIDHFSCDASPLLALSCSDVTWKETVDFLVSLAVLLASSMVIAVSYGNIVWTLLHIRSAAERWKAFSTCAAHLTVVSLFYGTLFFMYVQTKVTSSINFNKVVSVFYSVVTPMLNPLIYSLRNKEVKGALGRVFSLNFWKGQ
Summary of the method: as §1

[18] = molecular target: T18, OR6J1 (Homo sapiens) (UniProt Q8NGC5); remark: listed apart in the source
T18 sequence (whole entry): T8 sequence (whole entry) with P250S
Summary of the method: as §1

[19] = test system: T19, OR6K3
T19 sequence (whole entry): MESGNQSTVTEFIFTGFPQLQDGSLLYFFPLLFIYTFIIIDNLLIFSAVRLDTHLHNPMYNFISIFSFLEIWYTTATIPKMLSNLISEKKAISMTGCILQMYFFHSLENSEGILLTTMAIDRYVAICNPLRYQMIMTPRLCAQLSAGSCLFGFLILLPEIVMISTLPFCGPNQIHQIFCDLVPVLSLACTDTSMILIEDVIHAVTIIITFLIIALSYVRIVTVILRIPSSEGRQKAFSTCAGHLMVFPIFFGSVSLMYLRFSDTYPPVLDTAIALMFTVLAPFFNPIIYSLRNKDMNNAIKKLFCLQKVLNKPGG
Summary of the method: as §1

[20] = test system: T20, OR6M1 R224C
T20 sequence (whole entry): T12 sequence (whole entry) with R224C
Summary of the method: as §1

Measured: odorant receptor agonist call;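 further: active if original authors judged signal statistically different from baseline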

CCCCCCC=CCCC=O
inactive: [1] | [2] | [3] | [4] | [5] | [6] | [7] | [8] | [9] | [10] | [11] | [12] | [13] | [14] | [15] | [16] | [17]

CC1=C(O)C(=O)C(C)O1 (stereo not given)
inactive: [1] | [2] | [3] | [4] | [5] | [6] | [7] | [18] | [9] | [19] | [11] | [12] | [20] | [13] | [14] | [15] | [16] | [17]
